Data: ChEMBL document CHEMBL5303300, “EUbOPEN Chemogenomics Library - Multiplex” (2023)
Values joined by “and” are separate entries in the source; they are usually repeats but may differ in a detail not shown here. Identical values can stand only once. *1 amine or outer side, *2 acyl side, *3 side chain or, on linkers, in order; H or OH if unused. Where a SMILES comes first, the peptide text is derived from it. Bridges are numbered along the chain shown (N, C = ends). Roman numbers before positions name the chains, in order. [ ]: non-standard residue; d: D form. Hexamethylenediamine = C(CCCN[*:2])CCN[*:1]; Dip = N[C@H](C(=O)O)C(c1ccccc1)c1ccccc1; Chg = N[C@H](C(=O)O)C1CCCCC1; NMeA = CN[C@@H](C)C(=O)O

Test system: U2OS
Test: Multiplex assay against U2OS
Format: toxicity, cell-based
Conditions: human, number of replicates 2
In short: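 On a CQ1 microscope at 37°C and 5% CO2, live cells were imaged after compound addition. They had been stained at seeding with Hoechst33342, BioTracker Green Microtubule Cytoskeleton Dye, MitoTracker Red and Annexin V Alexa Fluor 680. CellPathfinder machine-learning gating assigned cells to Hoechst high-intensity objects or normal cells, normal cells to healthy, pyknosed or fragmented nuclei, and pyknosed cells to mitotic or apoptotic. Tubulin, mitochondrial-mass and membrane-permeability phenotypes are per cents of healthy-nucleus cells.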

[1] = 12 h, 1 µM, compound concentration 1 uM
[2] = 12 h, 10 µM, compound concentration 10 uM
[3] = 24 h, 1 µM, compound concentration 1 uM
[4] = 24 h, 10 µM, compound concentration 10 uM
[5] = 48 h, 1 µM, compound concentration 1 uM
[6] = 48 h, 10 µM, compound concentration 10 uM

`CN1CCc2cc(Nc3ncc(C(F)(F)F)c(NCc4cc[nH]n4)n3)ccc2C1` was tested, and the “Population Hoechst High Intensity Objects (%)” value [1] was 0%, the “Population Membrane Permeable-Phenotype (%)” value [1] was 0% and 4% and the “Population Mitochondria Different-Phenotype (%)” value [1] was 0% and 1%. The “Population Mitotic Cells (%)” value [1] was 0% and 12%, the “Population Normal (%)” value [1] was 100% and the “Population Healthy Nuclei (%)” value [2] was 33% and 57%. For the same molecule, the “Population Hoechst High Intensity Objects (%)” value [2] was 0%, the “Population Membrane Permeable-Phenotype (%)” value [2] was 0% and 7% and the “Population Mitochondria Different-Phenotype (%)” value [2] was 0% and 5%. The “Population Normal (%)” value [2] was 100%, the “Population Pyknosed Nuclei (%)” value [2] was 16% and 27% and the “Population Tubulin-Different-Phenotype (%)” value [2] was 50% and 41%. The “Population Hoechst High Intensity Objects (%)” value [3] was 0%, the “Population Membrane Permeable-Phenotype (%)” value [3] was 0% and 6% and the “Population Mitochondria Different-Phenotype (%)” value [3] was 0% and 4%. For the same molecule, the “Population Mitotic Cells (%)” value [3] was 0% and 8%, the “Population Normal (%)” value [3] was 100% and 99% and the “Population Apoptotic (%)” value [4] was 71% and 80%. The “Population Healthy Nuclei (%)” value [4] was 15% and 45%, the “Population Hoechst High Intensity Objects (%)” value [4] was 0% and 1% and the “Population Membrane Permeable-Phenotype (%)” value [4] was 20% and 15%. For the same molecule, the “Population Mitochondria Different-Phenotype (%)” value [4] was 20% and 8%, the “Population Mitotic Cells (%)” value [4] was 28% and 19% and the “Population Normal (%)” value [4] was 100% and 98%. For the same molecule, the “Population Pyknosed Nuclei (%)” value [4] was 21% and 42%, the “Population Tubulin-Different-Phenotype (%)” value [4] was 60% and the “Population Healthy Nuclei (%)” value [5] was 0% and 21%. The “Population Hoechst High Intensity Objects (%)” value [5] was 0% and 1%, the “Population Mitochondria Different-Phenotype (%)” value [5] was 0% and 22% and the “Population Mitotic Cells (%)” value [5] was 0%. For the same molecule, the “Population Normal (%)” value [5] was 100% and 98%, the “Population Apoptotic (%)” value [6] was 93% and 88% and the “Population Healthy Nuclei (%)” value [6] was 16% and 15%. For the same molecule, the “Population Hoechst High Intensity Objects (%)” value [6] was 1% and 0%, the “Population Mitotic Cells (%)” value [6] was 6% and 11% and the “Population Normal (%)” value [6] was 98% and 100%. For the same molecule, the “Population Pyknosed Nuclei (%)” value [6] was 68% and 23% and the “Population Tubulin-Different-Phenotype (%)” value [6] was 80% and 66%.
In the case of `CN[C@@H](C)C(=O)N[C@H](C(=O)N1CCC[C@H]1C(=O)N[C@H](C(=O)NCCCCCCNC(=O)[C@@H](NC(=O)[C@@H]1CCCN1C(=O)[C@@H](NC(=O)[C@H](C)NC)C1CCCCC1)C(c1ccccc1)c1ccccc1)C(c1ccccc1)c1ccccc1)C1CCCCC1` (I: H-[NMeA][Chg]P[Dip] / II: H-[NMeA][Chg]P[Dip]; linker I:C-II:C via Hexamethylenediamine), the “Population Apoptotic (%)” value [1] is reported as 75% and 38%, the “Population Healthy Nuclei (%)” value [1] is reported as 41% and 84% and the “Population Hoechst High Intensity Objects (%)” value [1] is reported as 0%. The “Population Membrane Permeable-Phenotype (%)” value [1] was 0%, the “Population Mitochondria Different-Phenotype (%)” value [1] was 0% and the “Population Mitotic Cells (%)” value [1] was 25% and 61%. The “Population Normal (%)” value [1] was 100%, the “Population Pyknosed Nuclei (%)” value [1] was 7% and 12% and the “Population Tubulin-Different-Phenotype (%)” value [1] was 36% and 78%. The “Total Cell Count” value [1] was 53 and 104, the “Population Apoptotic (%)” value [2] was 90% and 91% and the “Population Healthy Nuclei (%)” value [2] was 62% and 56%. For the same molecule, the “Population Hoechst High Intensity Objects (%)” value [2] was 1% and 0%, the “Population Membrane Permeable-Phenotype (%)” value [2] was 10% and 0% and the “Population Mitochondria Different-Phenotype (%)” value [2] was 20% and 19%. The “Population Mitotic Cells (%)” value [2] was 9% and 8%, the “Population Normal (%)” value [2] was 98% and 100% and the “Population Pyknosed Nuclei (%)” value [2] was 31% and 21%. The “Population Tubulin-Different-Phenotype (%)” value [2] was 57% and 22%, the “Population Apoptotic (%)” value [3] was 62% and 52% and the “Population Healthy Nuclei (%)” value [3] was 47% and 89%. The “Population Hoechst High Intensity Objects (%)” value [3] was 0%, the “Population Membrane Permeable-Phenotype (%)” value [3] was 9% and 0% and the “Population Mitochondria Different-Phenotype (%)” value [3] was 0%. The “Population Mitotic Cells (%)” value [3] was 37% and 47%, the “Population Normal (%)” value [3] was 100% and the “Population Pyknosed Nuclei (%)” value [3] was 12% and 9%. For the same molecule, the “Total Cell Count” value [3] was 65 and 175, the “Population Apoptotic (%)” value [4] was 77% and 80% and the “Population Fragmented Nuclei (%)” value [4] was 9%. For the same molecule, the “Population Healthy Nuclei (%)” value [4] was 54% and 58%, the “Population Hoechst High Intensity Objects (%)” value [4] was 0% and the “Population Membrane Permeable-Phenotype (%)” value [4] was 11% and 8%. For the same molecule, the “Population Mitotic Cells (%)” value [4] was 22% and 19%, the “Population Normal (%)” value [4] was 100% and 99% and the “Population Pyknosed Nuclei (%)” value [4] was 35% and 32%. For the same molecule, the “Population Tubulin-Different-Phenotype (%)” value [4] was 23% and 47%, the “Population Apoptotic (%)” value [5] was 78% and 74% and the “Population Healthy Nuclei (%)” value [5] was 45% and 79%. The “Population Hoechst High Intensity Objects (%)” value [5] was 0%, the “Population Membrane Permeable-Phenotype (%)” value [5] was 9% and 2% and the “Population Mitochondria Different-Phenotype (%)” value [5] was 4% and 0%. The “Population Mitotic Cells (%)” value [5] was 21% and 25%, the “Population Normal (%)” value [5] was 100% and the “Population Pyknosed Nuclei (%)” value [5] was 20% and 12%. The “Population Tubulin-Different-Phenotype (%)” value [5] was 33% and 81%, the “Population Apoptotic (%)” value [6] was 94% and 76% and the “Population Fragmented Nuclei (%)” value [6] was 7% and 14%. The “Population Healthy Nuclei (%)” value [6] was 63% and 52%, the “Population Hoechst High Intensity Objects (%)” value [6] was 0% and the “Population Membrane Permeable-Phenotype (%)” value [6] was 9% and 10%. The “Population Mitochondria Different-Phenotype (%)” value [6] was 7% and 8%, the “Population Normal (%)” value [6] was 99% and 100% and the “Population Pyknosed Nuclei (%)” value [6] was 28% and 33%. The “Population Tubulin-Different-Phenotype (%)” value [6] was 50% and 34%.
For `COc1ccncc1C(=O)NC(=O)Nc1ccc(-c2ccccc2)c(C(F)(F)F)c1`, the “Population Apoptotic (%)” value [1] was 33% and 36%, the “Population Healthy Nuclei (%)” value [1] was 65% and 86% and the “Population Hoechst High Intensity Objects (%)” value [1] was 0%. For the same molecule, the “Population Membrane Permeable-Phenotype (%)” value [1] was 0% and 1%, the “Population Mitochondria Different-Phenotype (%)” value [1] was 0% and 1% and the “Population Mitotic Cells (%)” value [1] was 66% and 63%. For the same molecule, the “Population Normal (%)” value [1] was 100%, the “Population Pyknosed Nuclei (%)” value [1] was 11% and 9% and the “Population Tubulin-Different-Phenotype (%)” value [1] was 58% and 88%. For the same molecule, the “Population Apoptotic (%)” value [2] was 25% and 33%, the “Population Fragmented Nuclei (%)” value [2] was 8% and 2% and the “Population Healthy Nuclei (%)” value [2] was 75% and 88%. The “Population Hoechst High Intensity Objects (%)” value [2] was 0%, the “Population Membrane Permeable-Phenotype (%)” value [2] was 2% and 1% and the “Population Mitochondria Different-Phenotype (%)” value [2] was 2% and 1%. The “Population Mitotic Cells (%)” value [2] was 75% and 66%, the “Population Normal (%)” value [2] was 100% and the “Population Pyknosed Nuclei (%)” value [2] was 16% and 9%. For the same molecule, the “Population Tubulin-Different-Phenotype (%)” value [2] was 67% and 78%, the “Population Apoptotic (%)” value [3] was 66% and 57% and the “Population Healthy Nuclei (%)” value [3] was 63% and 90%. For the same molecule, the “Population Hoechst High Intensity Objects (%)” value [3] was 0%, the “Population Membrane Permeable-Phenotype (%)” value [3] was 4% and 2% and the “Population Mitochondria Different-Phenotype (%)” value [3] was 0% and 1%. For the same molecule, the “Population Mitotic Cells (%)” value [3] was 33% and 42%, the “Population Normal (%)” value [3] was 100% and the “Population Pyknosed Nuclei (%)” value [3] was 15% and 6%. The “Population Tubulin-Different-Phenotype (%)” value [3] was 62% and 89%, the “Population Apoptotic (%)” value [4] was 66% and 31% and the “Population Fragmented Nuclei (%)” value [4] was 1% and 3%. The “Population Healthy Nuclei (%)” value [4] was 93% and 90%, the “Population Hoechst High Intensity Objects (%)” value [4] was 0% and the “Population Membrane Permeable-Phenotype (%)” value [4] was 5% and 0%. The “Population Mitochondria Different-Phenotype (%)” value [4] was 0%, the “Population Mitotic Cells (%)” value [4] was 33% and 68% and the “Population Normal (%)” value [4] was 100%. For the same molecule, the “Population Pyknosed Nuclei (%)” value [4] was 5% and 6%, the “Population Tubulin-Different-Phenotype (%)” value [4] was 72% and 79% and the “Population Apoptotic (%)” value [5] was 60% and 43%. The “Population Healthy Nuclei (%)” value [5] was 70% and 90%, the “Population Hoechst High Intensity Objects (%)” value [5] was 0% and the “Population Membrane Permeable-Phenotype (%)” value [5] was 2% and 1%. For the same molecule, the “Population Mitochondria Different-Phenotype (%)” value [5] was 2% and 0%, the “Population Mitotic Cells (%)” value [5] was 40% and 56% and the “Population Normal (%)” value [5] was 100%. The “Population Pyknosed Nuclei (%)” value [5] was 10% and 7%, the “Population Tubulin-Different-Phenotype (%)” value [5] was 65% and 90% and the “Population Apoptotic (%)” value [6] was 23% and 69%. The “Population Fragmented Nuclei (%)” value [6] was 7% and 2%, the “Population Healthy Nuclei (%)” value [6] was 81% and 93% and the “Population Hoechst High Intensity Objects (%)” value [6] was 0%. For the same molecule, the “Population Membrane Permeable-Phenotype (%)” value [6] was 0%, the “Population Mitochondria Different-Phenotype (%)” value [6] was 0% and the “Population Mitotic Cells (%)” value [6] was 76% and 30%. For the same molecule, the “Population Normal (%)” value [6] was 100% and 99%, the “Population Pyknosed Nuclei (%)” value [6] was 10% and 4% and the “Population Tubulin-Different-Phenotype (%)” value [6] was 83%.
In the case of `CS(=O)(=O)c1ccc(C(=O)Nc2cc(F)c(F)c(COc3cc(F)c(Br)cc3CN3CC[C@H](O)C3)c2)c(Cl)c1.O=CO`, the “Population Apoptotic (%)” value [1] is reported as 71% and 68%, the “Population Hoechst High Intensity Objects (%)” value [1] is reported as 0% and the “Population Normal (%)” value [1] is reported as 100%. The “Population Apoptotic (%)” value [2] was 51% and 52%, the “Population Healthy Nuclei (%)” value [2] was 28% and the “Population Hoechst High Intensity Objects (%)” value [2] was 0%. For the same molecule, the “Population Normal (%)” value [2] was 99% and 100%, the “Population Apoptotic (%)” value [3] was 60% and 78% and the “Population Hoechst High Intensity Objects (%)” value [3] was 0%. For the same molecule, the “Population Normal (%)” value [3] was 100%, the “Population Apoptotic (%)” value [4] was 88% and 86% and the “Population Hoechst High Intensity Objects (%)” value [4] was 0%. For the same molecule, the “Population Normal (%)” value [4] was 100% and 99%, the “Population Apoptotic (%)” value [5] was 60% and 89% and the “Population Healthy Nuclei (%)” value [5] was 85%. The “Population Hoechst High Intensity Objects (%)” value [5] was 1% and 0%, the “Population Normal (%)” value [5] was 98% and 100% and the “Population Apoptotic (%)” value [6] was 98% and 90%. For the same molecule, the “Population Healthy Nuclei (%)” value [6] was 14% and 6%, the “Population Hoechst High Intensity Objects (%)” value [6] was 1% and 3% and the “Population Normal (%)” value [6] was 98% and 96%.
